Published values pooled from the literature.
Compare with care: the assays were run in different laboratories.
HTR2A: 5-hydroxytryptamine receptor 2A (HTR2A, Homo sapiens, UniProt P28223)
PPO3: PPO3 (Agaricus bisporus, UniProt C7FF04)
PDE4A: 3',5'-cyclic-AMP phosphodiesterase 4A (PDE4A, Homo sapiens, UniProt P27815)
HDAC2: Histone deacetylase 2 (HDAC2, Homo sapiens, UniProt Q92769)

| SMILES | target | effect on | action | method | IC50 |
| --- | --- | --- | --- | --- | --- |
| C=CCNC(=O)C(C)N1CCCC(c2ccc(O)cc2)C1 (stereo not drawn) | HTR2A | calcium signal | antagonist | – | 15800 nM |
| Nc1ccc(-c2cc(-c3ccc(-c4cc(-c5ccc(N)cc5)nc(N)n4)cc3)nc(N)n2)cc1 | PPO3 | enzyme activity | inhibitor | absorbance | 12400 nM |
| CCc1c(C)nc(-c2ccc(Cl)s2)nc1Nc1ccc(CC(=O)O)cc1 | PDE4A | enzyme activity | inhibitor | FP | ~3700 nM |
| O=C(NO)c1cncc(OS(=O)(=O)Oc2ccc3ccccc3c2)c1 | HDAC2 | enzyme activity | inhibitor | fluorescence | 1460 nM |
| C=CC(=O)N1CCCN(C(=O)c2cc(Sc3cnc(NC(=O)C4CC4)s3)c(C)cc2OC)C[C@H]1C | Tyrosine-protein kinase TXK (TXK, Homo sapiens, UniProt P42681) | enzyme activity | inhibitor | – | 261 nM |
| CCN(Cc1cc(Br)ccc1O)C(=O)C(N)Cc1ccco1 (stereo not drawn) | HTR2A | calcium signal | antagonist | – | 27000 nM |
| Nc1ccccc1NC(=O)c1ccc(CNc2ccc(NC3=C(Cl)C(=O)c4cccnc4C3=O)cc2)cc1 | HDAC2 | enzyme activity | inhibitor | – | 415 nM |
| O=C(NO)c1cncc(OS(=O)(=O)Oc2ccc(-n3ccnc3)cc2)c1 | HDAC2 | enzyme activity | inhibitor | fluorescence | 1370 nM |
| Nc1nc(-c2ccccc2)cc(-c2ccc(-c3cc(-c4ccccc4)nc(N)n3)cc2)n1 | PPO3 | enzyme activity | inhibitor | absorbance | 86700 nM |
| CN(C(=O)c1cn[nH]n1)C1CCN(CCc2cccc(Cl)c2Cl)C1 (stereo not drawn) | HTR2A | calcium signal | antagonist | – | 907 nM |
| CN(C)C(=O)c1cc2cnc(Nc3ccc(N4CCNCC4)cn3)nc2n1C1CCCC1 | PDE4A | enzyme activity | inhibitor | TR-FRET | 250 nM |
| Nc1nc(-c2ccc(Br)cc2)cc(-c2ccc(-c3cc(-c4ccc(Br)cc4)nc(N)n3)cc2)n1 | PPO3 | enzyme activity | inhibitor | absorbance | 40900 nM |
